Results: ChEMBL document CHEMBL1122064, “Synthesis and biological evaluation of 17-[131I]iodo-9-telluraheptadecanoic acid, a potential imaging agent” (J Med Chem, 1982)

Columns and labels:
[1] = test system: Rattus norvegicus; assay: Distribution of radioactivity in lungs of Fischer 344 female rat after 30 min of intravenous administration; assay type: ADME, organism-based, Lung; conditions: in vivo, 0.5 h
How it was run: (§1)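 Female Fischer 344 rats, 10-12 weeks, 170-200 g, fed ad libitum. The labelled fatty acid was given in 6% bovine serum albumin via a lateral tail vein under ether anaesthesia. Rats were killed by CO2 anaesthesia and cervical fracture; organs were excised, rinsed, blotted, weighed and counted by Ge(Li) analyzer. Results are mean percent injected dose/g with range.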

[2] = test system: Rattus norvegicus; assay: Distribution of radioactivity in lungs of Fischer 344 female rat after 5 min of intravenous administration; assay type: ADME, organism-based, Lung; conditions: in vivo
How it was run: (§2)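 Tracer was the 123mTe-labelled fatty acid, about 2.5 μCi per rat (sp act. ~16 mCi/mmol), given in 6% bovine serum albumin into a lateral tail vein. Female Fischer 344 rats, 10-12 weeks, 170-200 g, four per time point. Excised organs were rinsed, blotted and weighed, then counted by Ge(Li) analyzer, with mean percent injected dose/g and range reported.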

[3] = test system: Rattus norvegicus; assay: Distribution of radioactivity in liver of Fischer 344 female rat after 60 min of intravenous administration; assay type: ADME, organism-based; conditions: in vivo, 1 h; how it was run: as §1
[4] = test system: Rattus norvegicus; assay: Distribution of radioactivity in liver of Fischer 344 female rat after 5 min of intravenous administration; assay type: ADME, organism-based; conditions: in vivo; how it was run: as §2
[5] = test system: Rattus norvegicus; assay: Distribution of radioactivity in liver of Fischer 344 female rat after 30 min of intravenous administration; assay type: ADME, organism-based; conditions: in vivo, 0.5 h; how it was run: as §1
[6] = test system: Rattus norvegicus; assay: Distribution of radioactivity in kidneys of Fischer 344 female rat after 30 min of intravenous administration; assay type: ADME, organism-based, Kidney; conditions: in vivo, 0.5 h
[7] = test system: Rattus norvegicus; assay: Distribution of radioactivity in blood of Fischer 344 female rat after 30 min of intravenous administration; assay type: ADME, organism-based; conditions: in vivo, 0.5 h
[8] = test system: Rattus norvegicus; assay: Distribution of radioactivity in heart of Fischer 344 female rat after 5 min of intravenous administration; assay type: ADME, organism-based; conditions: in vivo
How it was run: (§3)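 In female Fischer 344 rats, each animal received about 2.5 µCi of the 123mTe-labelled fatty acid (sp act. ~16 mCi/mmol) in 6% bovine serum albumin through a lateral tail vein. Four rats were used per time point. Excised organs were rinsed, blotted, weighed and counted on a Ge(Li) analyzer. Results are mean (range) % injected dose per gram.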

[9] = test system: Rattus norvegicus; assay: Distribution of radioactivity in heart of Fischer 344 female rat after 60 min of intravenous administration; assay type: ADME, organism-based; conditions: in vivo, 1 h
[10] = test system: Rattus norvegicus; assay: Distribution of radioactivity in kidneys of Fischer 344 female rat after 60 min of intravenous administration; assay type: ADME, organism-based, Kidney; conditions: in vivo, 1 h
[11] = test system: Rattus norvegicus; assay: Distribution of radioactivity in kidneys of Fischer 344 female rat after 5 min of intravenous administration; assay type: ADME, organism-based, Kidney; conditions: in vivo; how it was run: as §3
[12] = test system: Rattus norvegicus; assay: Distribution of radioactivity in lungs of Fischer 344 female rat after 60 min of intravenous administration; assay type: ADME, organism-based, Lung; conditions: in vivo, 1 h; how it was run: as §1
[13] = test system: Rattus norvegicus; assay: Distribution of radioactivity in blood of Fischer 344 female rat after 5 min of intravenous administration; assay type: ADME, organism-based; conditions: in vivo; how it was run: as §3
[14] = test system: Rattus norvegicus; assay: Distribution of radioactivity in blood of Fischer 344 female rat after 60 min of intravenous administration; assay type: ADME, organism-based; conditions: in vivo, 1 h
[15] = test system: Rattus norvegicus; assay: Distribution of radioactivity in heart of Fischer 344 female rat after 30 min of intravenous administration; assay type: ADME, organism-based; conditions: in vivo, 0.5 h

Structure (SMILES): O=C(O)CCCCCCCC[123Te]CCCCCCCCI
- Distribution of radioactivity [1]: 0.62 dose g-1
- Distribution of radioactivity [2]: 0.67 dose g-1
- Distribution of radioactivity [3]: 1.65 dose g-1
- Distribution of radioactivity [4]: 3.33 dose g-1
- Distribution of radioactivity [5]: 2.11 dose g-1
- Distribution of radioactivity [6]: 1.05 dose g-1
- Distribution of radioactivity [7]: 0.36 dose g-1
- Distribution of radioactivity [8]: 1.38 dose g-1
- Distribution of radioactivity [9]: 1.58 dose g-1
- Distribution of radioactivity [10]: 0.99 dose g-1
- Distribution of radioactivity [11]: 1.17 dose g-1
- Distribution of radioactivity [12]: 0.56 dose g-1
- Distribution of radioactivity [13]: 0.13 dose g-1
- Distribution of radioactivity [14]: 0.25 dose g-1
- Distribution of radioactivity [15]: 2.24 dose g-1
